Source: article PMC2709241 (Archives of biochemistry and biophysics, 2008)
Residue numbers refer to the chain shown, from its start. Where two headings read alike, the source gives them in different places. One block for each molecule: values may come before it.

How the values were obtained:
[1] = molecular target: T1, wild-type C-his tagged human MDD (Homo sapiens, UniProt P53602); assay: Steady-state kinetics of wild-type; format: biochemical
T1 sequence (P53602 1-400): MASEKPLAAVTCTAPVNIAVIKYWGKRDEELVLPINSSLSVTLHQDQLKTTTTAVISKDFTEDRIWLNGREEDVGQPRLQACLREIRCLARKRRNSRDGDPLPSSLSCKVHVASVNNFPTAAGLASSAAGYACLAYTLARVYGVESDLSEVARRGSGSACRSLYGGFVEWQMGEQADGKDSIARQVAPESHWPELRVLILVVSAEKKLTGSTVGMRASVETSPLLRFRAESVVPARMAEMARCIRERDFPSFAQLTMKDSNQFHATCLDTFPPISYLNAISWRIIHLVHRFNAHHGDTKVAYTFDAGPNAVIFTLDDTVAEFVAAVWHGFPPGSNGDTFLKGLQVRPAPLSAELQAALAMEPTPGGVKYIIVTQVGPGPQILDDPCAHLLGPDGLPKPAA
Outline: (§1)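 His6-tagged human enzyme from E. coli BL21(DE3) was Ni-Sepharose purified and quantified by Bradford. Spectrophotometric assay at 30°C: ADP formation coupled through pyruvate kinase/lactate dehydrogenase (4 U) to NADH oxidation, with A340 decrease followed. Started with mevalonate diphosphate; substrate varied; Michaelis-Menten fit.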

S162A mutant human MDD = molecular target: T2, S162A mutant human MDD (Homo sapiens, UniProt P53602, S162A); assay: Steady-state kinetics of S162A human MDD; format: biochemical
T2 sequence (P53602 1-400 S162A): T1 sequence (P53602 1-400) with S162A
Outline: as §1

N-his tagged human MDD = molecular target: T3, N-his tagged human MDD (Homo sapiens, UniProt P53602); assay: Steady-state kinetics of N-his tagged human MDD; format: biochemical; conditions: N-his tagged enzyme
T3 sequence (P53602 1-400): T1 sequence (P53602 1-400)
Outline: as §1

N17A mutant human MDD = molecular target: T4, N17A mutant human MDD (Homo sapiens, UniProt P53602, N17A); assay: Steady-state kinetics of N17A human MDD; format: biochemical; conditions: for Km: N17A
T4 sequence (P53602 1-400 N17A): T1 sequence (P53602 1-400) with N17A
Outline: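 N17A mutant, made by QuikChange PCR, was expressed and Ni-Sepharose purified as for the wild type. Started with mevalonate diphosphate; substrate varied; Michaelis-Menten fit. Km(ATP) was measured with RS-MVPP raised to 8.8 mM.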

wild-type human MDD = molecular target: T5, wild-type human MDD (Homo sapiens, UniProt P53602); assay: TNP-ATP fluorescence titration, Scatchard analysis, wild-type human MDD; format: binding
T5 sequence (P53602 1-400): T1 sequence (P53602 1-400)
Outline: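 Purified His6-tagged enzyme, wild type or mutant, was held at a fixed concentration while TNP-ATP was titrated in at 25°C. Buffer: 50 mM Tris-Cl pH 7.0, 0.5 mM MgCl2, 1 mM DTT. TNP-ATP was quantified at A409 (ε 26 400 M-1 cm-1). Excitation was 409 nm; peak emission (530–538 nm) was corrected for free probe in buffer alone. Scatchard analysis: Kd from slope; n per 44 kDa subunit from x-intercept.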

Km ([1]; read-out: Km(ATP), WT C-his, 30°C, pH 7.0): 690 ± 70 µM
Km (S162A mutant human MDD; read-out: Km(ATP)): 4900 ± 1300 µM
Km (N-his tagged human MDD; read-out: Km(ATP)): 1700 µM
Km (N17A mutant human MDD; read-out: Km(ATP), elevated RS-MVPP (8.8 mM)): 7700 ± 1200 µM
Structure (SMILES): Nc1ncnc2c1ncn2[C@@H]1O[C@H](COP(=O)(O)OP(=O)(O)OP(=O)(O)O)[C@@H](O)[C@H]1O [ATP]

Km ([1]; read-out: Km(R,S-MVAPP), WT, Table 4): 28.9 ± 3.3 µM
Km ([1]; read-out: Km(RS-MVPP), WT C-his, 30°C, pH 7.0): 28.9 ± 3.3 µM
Km (S162A mutant human MDD; read-out: Km(RS-MVPP)): 126 ± 6.4 µM
Km (N-his tagged human MDD; read-out: Km(RS-MVPP)): 42.1 µM
Fold Inflation of Km for mevalonate diphosphate, N17A vs WT (N17A mutant human MDD; N17A vs WT, listed as R,S-MVAPP): 14.7 fold
Km (N17A mutant human MDD; read-out: Km(R,S-MVAPP), Table 4): 425 ± 74 µM
Km (N17A mutant human MDD; read-out: Km(RS-MVPP), elevated ATP (20 mM) and MgCl2 (22mM)): 425 ± 74 µM
Structure (SMILES): C[C@@](O)(CCOP(=O)(O)OP(=O)(O)O)CC(=O)O [MVAPP, mevalonate 5-diphosphate]

Structure (SMILES): Nc1ncnc2c1ncn2[C@@H]1O[C@H](COP(=O)(O)OP(=O)(O)OP(=O)(O)O)[C@H]2OC3(O[C@H]21)C([N+](=O)[O-])=CC(=[N+]([O-])[O-])C=C3[N+](=O)[O-] (stereo partly shown) [TNP-ATP, 2’(3’)-O-(2,4,6-Trinitrophenyl)adenosine-5’-triphosphate]
Kd (wild-type human MDD): 550 nM
n (binding stoichiometry) (wild-type human MDD; WT, binding sites per 44 kDa subunit): 0.77
